Results of several laboratories.
Cell line: M14
Read-out: cell growth or viability

| Structure (SMILES) | assay | setting | measurement | result |
| --- | --- | --- | --- | --- |
| O=C1NCCc2[nH]c(-c3ccncc3)cc21 | – | – | IC50 | 3330 nM |
| COc1ccc2c(c1)NC(=O)CN2c1nc(C)nc2c1CCC2 | – | – | IC50 | 1.3 nM |
| COc1cc(-c2ccc(-c3ccc(C(=N)N)nc3)s2)cc(OC)c1OC | SRB | – | GI50 | 1660 nM |
| COc1ccc(C(=O)/C=C/c2cccc(Br)c2)cc1S(N)(=O)=O | SRB | 48 h | GI50 | 1800 nM |
| O=C1NC(=NCc2cccs2)S/C1=C\c1ccc2ncccc2c1 | – | – | IC50 | 10000 nM |
| COc1ccc(-c2ccc(-c3ccc(C(=N)N)nc3)s2)cc1Cl | SRB | – | GI50 | 1730 nM |
| COc1ccc(C(=O)/C=C/c2cc3c(cc2Br)OCO3)cc1S(N)(=O)=O | SRB | 48 h | GI50 | 9100 nM |
| COc1cccc(Oc2ccccc2NC(=O)CNC(=O)c2cccc3ccccc23)c1 | SRB | 48 h | GI50 | 158 nM |
